Assay outcomes (PubChem)
RBBP9 inhibitor – inhibitors of human serine hydrolase RBBP9; O75884; recombinant RBBP9, FP-Rh probe fluorescence polarization; 220,000 tested, 0.2% active; inhibition, % at 7.94 µM;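 active means inhibition above the campaign mean of all tested compounds plus 3 SD, cut at about 14% in these data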
Target sequence (O75884 whole entry, looked up): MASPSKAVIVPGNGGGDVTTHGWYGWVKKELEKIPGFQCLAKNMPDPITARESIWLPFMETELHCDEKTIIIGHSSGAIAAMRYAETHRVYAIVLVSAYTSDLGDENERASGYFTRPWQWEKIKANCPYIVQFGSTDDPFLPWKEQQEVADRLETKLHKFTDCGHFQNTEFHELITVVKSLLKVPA
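Material: RBBP9 protein. Amount: RBBP9 at 2.5 µM in dispensed solution, before mixing. Schedule: 30 min then 45 min, 25 °C. Medium: Tris buffer pH 8.0, NaCl, Pluronic. Measured by: fluorescence polarization. Measure: percent inhibition from mP, scaled between DMSO and no-protein wells. Replication: one well per compound.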
Wee1 stabilizer – human Wee1 degradation inhibition, primary screen; HeLa Luc-Wee1K328M stability, luciferase luminescence; 100% = proteasome inhibitor MG132 effect; reporter increase, % at 5 µM; 220,000 tested, 1.2% active; AID 1321;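 active means activation above the mean of all tested compounds plus 3 SD, set per screening run, cut at about 8.8% in these data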;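 further: cells exposed to compound for 20 h before luminescence read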
Insulin prom inh – TRM-6 insulin promoter activity inhibition; TRM-6 cells, insulin promoter-eGFP reporter, imaging; reporter expression induced with tamoxifen; inhibition, % at 2 µM; 130,000 tested, 0.9% active;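 active means inhibition above the mean plus 3 SD, with well images judged a real hit on visual review, cut at about 60% in these data, passing the limit was not always enough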
MDM2 E3 inh – inhibitors of human Mdm2 E3 ubiquitin ligase; Q00987; cell-based MDM2 ubiquitination luciferase reporter, 2 h; 0 = plate control, 100 = twice control, blank-subtracted; signal enhancement, % at 5 µM; 210,000 tested, 0.11% active; AID 1230;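 active means signal enhancement of 30% or more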;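 further: luminescence tracks abundance of the self-degrading MDM2-luciferase fusion protein; higher signal means inhibition of MDM2 E3 ligase activity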
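Timing – 2 h compound exposure at 37 °C · Assay system – mammalian cells stably expressing self-ubiquitinating, self-degrading MDM2 E3–luciferase fusion · Amount – 2000 cells seeded into each well · Measure – % luminescence enhancement versus blank-corrected plate control mean · Measured by – SteadyLite luminescence, 15 min reagent step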
Hsp70 act – Hsp70 transcriptional activation, primary screen. HeLa Hsp70 promoter luciferase reporter, luminescence; scaled: vehicle 0, proteasome-inhibitor control 100%. activation, % at 10 µM. 200,000 tested, 0.04% active;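 active means activation above the mean across all tested compounds plus 3 SD, cutoff set per campaign, cut at about 5.5% in these data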
Insulin prom up – MIN6 insulin promoter up-regulation. MIN6 insulin promoter-GFP reporter, high-content imaging; active compounds read high. z-score at 5 µM. 190,000 tested, 0.3% active;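 active means z-score above 3 at 5 µM with at least 500 cells counted in the well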
Wee1 stab conf – confirmation of human Wee1 degradation inhibitors; HeLa Luc-Wee1K328M degradation, luminescence; vehicle 0%, proteasome-blocked wells 100%; AID 1410; activation, % at 5 µM; shares compounds with Wee1 stabilizer; 1,100 tested, 4% active; in the data active means activation above about 8.9%
Hits are given with their value; - = inactive; . = no result shown. Sampled rows, rich in hits. Any-hit rate of the full collection: about 2.2%.

SMILES | RBBP9 inhibitor | Wee1 stabilizer | Insulin prom inh | MDM2 E3 inh | Hsp70 act | Insulin prom up | Wee1 stab conf
COc1ccc(OC)c2[nH]c(=O)c(CCNC(=O)CC(C)C)cc12 | - | 11.0 | - | - | - | - | -
COc1ccc2c(c1)c(CC(=O)Nc1cc(C)ccc1C)c(C)n2C(=O)c1ccc(Cl)cc1 | - | 14.3 | - | - | - | - | -
Cc1ccc(NS(=O)(=O)c2ccc(NS(=O)(=O)c3cccs3)cc2)cc1 | - | 10.9 | - | - | - | - | -
CCN(CC)CCN1C(=O)C(=O)/C(=C(/O)c2c(C)[nH]c(C(=O)OC)c2C)C1c1ccc(C)o1 (stereo not given) | - | - | . | - | . | - | .
O=C(Nc1ccccn1)c1ccc([N+](=O)[O-])cc1Cl | - | - | . | - | - | - | .
CCOC(=O)C/C(N)=N/N(C)c1ncc(C(F)(F)F)cc1Cl | - | - | - | - | - | - | .
CC(C)(CNC(=O)C1CCCC1)CNC(=O)C1CCCC1 | - | 11.5 | - | - | - | - | -
COC(=O)c1cc(NC(=O)c2cc(-c3ccc(OC)cc3)oc2C(F)(F)F)ccc1N1CCOCC1 | - | 11.6 | . | - | . | - | -
CCN(CC)c1ccc(/C=N/NC(=O)c2ccco2)cc1 | - | 20 | - | - | - | - | 13
CN(C)c1ccc(/C=C/c2nnnn2-c2ccccc2)cc1 | - | 11.7 | - | - | - | - | -
Cc1ccc(S(=O)(=O)N(C)c2ccccc2C(=O)NC2CCCC2)cc1 | - | - | - | - | - | - | .
C(=C\c1nnc2c3ccccc3ncn12)/c1ccccc1 | - | 12.2 | - | - | - | - | -
O=C(CSc1nnc(-c2ccncc2)o1)N1CCCCCC1 | - | 13.0 | . | - | - | - | -
CCCNc1nc2ccccc2c(=O)[nH]1 | - | - | . | - | - | - | .
C[C@@H](C(=O)N[C@H](C(=O)O)c1ccccc1)n1nnc2ccccc2c1=O | - | - | - | - | - | - | .
N#Cc1ccc(COn2nnc3ccccc32)cc1 | - | - | . | - | - | - | .
Cc1ccnc(NC(=O)CCCOc2cc(=O)n(C)c3ccccc23)c1 | - | 13.9 | . | - | - | - | 45.7
Cc1nnc(NC(=O)c2ccc3ccccc3n2)s1 | - | 14.1 | . | - | - | - | -
CCc1ccccc1NC(=O)CC(O)(C(=O)OC)C(F)(F)F (stereo not given) | - | - | - | - | - | - | .
CCOCCCNc1ncnc2c1[nH]c1ccccc12 | - | - | - | - | - | - | .
CCOc1ccc(N2C(=O)CC(Sc3nnnn3-c3ccccc3)C2=O)cc1 (stereo not given) | - | 13.5 | - | - | - | - | -
CC(=O)C1=C(O)C(=O)N(c2ccc(Br)cn2)C1c1ccccc1F (stereo not given) | - | - | - | - | - | - | .
Cn1c(NC(=O)Cc2cccc3ccccc23)cc(=O)n(C)c1=O | - | 13.1 | - | - | - | - | -
COc1ccccc1CNC(=O)CN1C(=O)CSc2ccc(S(=O)(=O)N3CCCC3)cc21 | - | - | . | . | - | - | .
Cc1nc(-c2cccc(NS(C)(=O)=O)c2)cs1 | - | - | . | - | - | . | .
SMILES | RBBP9 inhibitor | Wee1 stabilizer | Insulin prom inh | MDM2 E3 inh | Hsp70 act | Insulin prom up | Wee1 stab conf
CCOc1ccc(N2C(=O)CC(N(Cc3ccco3)C(C)=O)C2=O)cc1 (stereo not given) | - | - | . | - | - | - | .
CC(C)=CC1C=C(C)C(C)C2C(=O)NNC(=O)C12 (stereo not given) | - | - | - | - | - | - | .
N=c1c2c3c(sc2ncn1Cc1ccco1)CCCCC3 | - | 11.6 | - | - | - | - | -
CCN1c2ccccc2-c2nc3ccccc3n2C1c1ccncc1 (stereo not given) | - | 16.0 | . | - | - | - | -
COCCCNC(=O)Nc1ccc(Br)cc1Cl | - | 11 | - | - | - | - | -
CCOC(=O)c1sc2nccc(OC)c2c1N=CNOC | - | - | . | - | - | - | .
Cc1ccc(S(=O)(=O)CCN2C=CC(C(F)(F)F)=NCC2)cc1 | - | - | . | - | . | - | .
O=C(/C=C/c1ccco1)NC(=S)NNC(=O)c1ccco1 | - | - | - | . | - | - | .
CCOC(=O)CC(NC(=O)Cn1nnc(-c2ccccc2C)n1)c1ccc(OC)cc1 (stereo not given) | - | 12 | - | - | - | - | -
